Assay results reported in ChEMBL document CHEMBL1124497, “Thromboxane A2 synthetase inhibitors. 2. Syntheses and activities of tetrahydronaphthalene and indan derivatives” (J Med Chem, 1989).

Experiments:
Type in all cases: functional
[1] = species: Rattus norvegicus; test: In vitro inhibition of thromboxane A2 production in rat platelet-rich plasma.
Outline: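 Citrated rat platelet-rich plasma (4 × 10⁷ platelets) was preincubated with compound for 1 min at room temperature with gentle shaking. Sodium arachidonate (final 0.5 mmol) started the reaction, which ran 5 min at room temperature with vigorous shaking. Indomethacin (final 0.1 mmol) stopped it. After centrifugation (1000g, 5 min), supernatant TXB₂ was measured by radioimmunoassay. IC₅₀ is the concentration giving 50% inhibition of TXB₂ production.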

[2] = tested on: Rattus norvegicus; test: Inhibition of thromboxane B2 production in whole blood of rat 75 min after intravenous injection of compound at 0.1 mg/kg; settings: 1.25 h
Outline: (§1)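 The compound was given intravenously to rats in physiological saline; controls received vehicle. Whole blood was drawn from the external jugular vein under anesthesia at 15, 45 and 75 min. Samples were kept on ice 15 min, clotted at 37 °C for 1 h and centrifuged (1000g, 10 min). Serum TXB₂ was measured by radioimmunoassay and expressed as % inhibition.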

[3] = tested on: Rattus norvegicus; test: Inhibition of thromboxane B2 production in whole blood of rats 1 hr following 1 mg/kg p.o.; settings: route oral
Outline: (§2)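 Rats were dosed orally at 1 mg/kg with compound suspended in water; controls received vehicle. Whole blood was drawn from the external jugular vein under anesthesia at 1, 3 and 6 h, held on ice 15 min, then clotted at 37 °C for 1 h. Serum was separated at 1000g for 10 min. TXB₂, 6-keto-PGF₁α (the PGI₂ metabolite) and PGE₂ were measured by radioimmunoassay. Prostanoid enhancement is expressed as x-fold at 1 h.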

[4] = tested on: Rattus norvegicus; test: Inhibition of thromboxane B2 production in whole blood of rats, 3h after a peroral dose of 1.0 mg/kg; settings: route oral; outline: as §2
[5] = tested on: Rattus norvegicus; test: Inhibition of thromboxane B2 production in whole blood of rats, 6 hr after a peroral dose of 1.0 mg/kg; settings: route oral; outline: as §2
[6] = tested on: Rattus norvegicus; test: Inhibition of thromboxane B2 production in whole blood of rat 15 min after intravenous injection of compound at 0.1 mg/kg; settings: 0.25 h; outline: as §1
[7] = tested on: Rattus norvegicus; test: Inhibition of thromboxane B2 production in whole blood of rat 45 min after intravenous injection of compound at 0.1 mg/kg; settings: 0.75 h; outline: as §1
[8] = tested on: Rattus norvegicus; test: Enhancement of prostaglandin E2 levels in serum of incubated whole blood at 1 hr after an oral dose of 1 mg/kg; outline: as §2
[9] = tested on: Rattus norvegicus; test: Increase in serum prostaglandin I2 levels in incubated whole blood from rats, 1 hr following 1 mg/kg p.o.; settings: route oral; outline: as §2
[10] = tested on: Rattus norvegicus; test: Inhibition of thromboxane B2 production in whole blood of rats, 1 hr after a peroral dose of 0.1 mg/kg; settings: route oral
[11] = tested on: Rattus norvegicus; test: Inhibition of thromboxane A2 production in whole blood of rats, 4 hr after a peroral dose of 0.1 mg/kg; settings: route oral
[12] = tested on: Rattus norvegicus; test: Inhibition of thromboxane A2 production in whole blood of rats, 4 hr after a peroral dose of 1.0 mg/kg; settings: route oral
[13] = tested on: Rattus norvegicus; test: Inhibition of thromboxane B2 production in whole blood of rats, 4 hr after a peroral dose of 0.1 mg/kg; settings: route oral

Row | SMILES | IC50 [1] | inhibition in vivo at 0.1 mg/kg [2] | inhibition in vivo at 1 mg/kg [3] | inhibition in vivo at 1 mg/kg [4] | inhibition in vivo at 1 mg/kg [5] | inhibition in vivo at 0.1 mg/kg [6] | inhibition in vivo at 0.1 mg/kg [7] | x fold [8] | x fold [9] | inhibition in vivo at 0.1 mg/kg [10] | inhibition in vivo at 0.1 mg/kg [11] | inhibition in vivo at 1 mg/kg [12] | inhibition in vivo at 0.1 mg/kg [13]
1 | O=C(O)c1ccc2c(c1)CCCC2CCn1ccnc1 (stereo unspecified) | 14000 nM | 46% | 93% | 59% | 28% | 84% | 53% | 10.05 | 3.38 |  |  |  | 
2 | Cl.O=C(O)c1ccc2c(c1)CC(Cn1ccnc1)CC2 (stereo unspecified) | 5600 nM |  | 57% |  |  |  |  | 4.27 | 1.99 |  |  |  | 
3 | Cl.O=C(O)C1Cc2ccc(Cn3ccnc3)cc2C1 (stereo unspecified) | 7200 nM | 32% | 87% | 75% | 61% | 58% | 46% | 7.27 | 3.14 |  |  |  | 
4 | O=C([O-])c1ccc2c(c1)CC(Cc1cncs1)C2.[Na+] (stereo unspecified) | 400 nM | 26% | 94% | 87% | 52% | 77% | 62% | 9.55 | 3.52 |  |  |  | 
5 | Cl.O=C(O)c1ccc2c(c1)CC(Cn1ccnc1)C2 (stereo unspecified) | 6600 nM | 51% | 95% | 90% | 74% | 73% | 60% | 6.93 | 3.57 |  |  |  | 
6 | O=C([O-])c1ccc2c(c1)CCC(Cc1cncs1)C2.[Na+] (stereo unspecified) | 140 nM | 75% | 93% | 88% | 78% | 90% | 87% | 5.26 | 2.55 |  |  |  | 
7 | O=C([O-])C1CCc2cc(Cc3cncs3)ccc2C1.[Na+] (stereo unspecified) | 1900 nM |  | 69% |  |  |  |  | 5.91 | 2.65 |  |  |  | 
8 | O=C([O-])c1cccc2c1CCCC2CCc1cncs1.[Na+] (stereo unspecified) | 370 nM | 67% | 97% | 93% | 86% | 88% | 79% | 5.63 | 2.68 |  |  |  | 

The next lines start with results.

Row | IC50 [1] | SMILES | inhibition in vivo at 0.1 mg/kg [2] | inhibition in vivo at 1 mg/kg [3] | inhibition in vivo at 1 mg/kg [4] | inhibition in vivo at 1 mg/kg [5] | inhibition in vivo at 0.1 mg/kg [6] | inhibition in vivo at 0.1 mg/kg [7] | x fold [8] | x fold [9] | inhibition in vivo at 0.1 mg/kg [10] | inhibition in vivo at 0.1 mg/kg [11] | inhibition in vivo at 1 mg/kg [12] | inhibition in vivo at 0.1 mg/kg [13]
9 | 3800 nM | O=C(O)c1ccc(OCCc2cncs2)cc1 |  | 88% | 83% | 54% |  |  |  | 3.14 |  |  |  | 
10 | 5400 nM | Cl.O=C(O)c1cccc2c1CCCC2CCn1ccnc1 (stereo unspecified) | 64% | 93% | 93% | 76% | 79% | 74% | 5.88 | 3.02 |  |  |  | 
11 | 860 nM | O=C(O)c1cccc2c1CCC2CCn1ccnc1 (stereo unspecified) |  | 97% |  |  |  |  |  |  |  |  |  | 
12 | 12000 nM | Cc1c(Cn2ccnc2)c2ccccc2n1CCC(=O)O [DAZMEGREL] | 29% | 92% | 71% | 40% | 11% | 46% | 5.36 | 2.26 |  |  |  | 
13 | 11000 nM | O=C(O)c1ccc(OCCn2ccnc2)cc1 [DAZOXIBEN] |  | 50% | 21% | 8% | 25% | 6% | 3.91 | 1.9 |  |  |  | 
14 | 220 nM | C/C(=C\c1ccc(Cc2cncs2)cc1)C(=O)O |  | 44% |  |  |  |  |  |  |  |  |  | 
15 | 4500 nM | O=C(O)/C=C/c1ccc(Cn2ccnc2)cc1 [OZAGREL] | 46% | 91% | 42% | 11% | 89% | 72% | 4.8 | 2.5 |  |  |  | 
16 | 1500 nM | O=C(O)/C=C/c1ccc(Cc2cncs2)cc1 |  | 39% |  |  |  |  |  |  |  |  |  | 
17 | 250 nM | O=C(O)CCCC/C=C(\c1ccccc1)c1cccnc1 [(E)-ISBOGREL] |  | 96% |  |  |  |  |  |  | 75% | 40% | 80% | 
18 | 1100 nM | Cl.O=C(O)c1ccc2c(c1)CCC(Cn1ccnc1)C2 (stereo unspecified) | 88% | 98% | 93% | 88% | 95% | 93% | 5.9 | 2.91 | 85% |  |  | 76%
19 | 150 nM | C/C(=C\c1ccc(Cc2cccnc2)cc1)C(=O)O |  | 71% | 64% | 44% |  |  | 3.87 | 2.55 |  |  |  | 
20 | 1400 nM | Cl.O=C(O)C1CCc2cc(Cn3ccnc3)ccc2C1 (stereo unspecified) |  | 88% | 69% | 49% |  |  | 4.79 | 2.22 |  |  |  | 
